{
  "source": "paper PMC2018624",
  "about": "(Nucleic Acids Research, 2007)",
  "molecules": {"B1": {"name": "hPTIP BRCT pair C2: bacterially expressed GST-hPTIP (862–1069) (protein, UniProt Q6ZW49 862-1069, looked up, fragment)", "chain": "TPELTPFVLFTGFEPVQVQQYIKKLYILGGEVAESAQKCTHLIASKVTRTVKFLTAISVVKHIVTPEWLEECFRCQKFIDEQNYILRDAEAEVLFSFSLEESLKRAHVSPLFKAKYFYITPGICPSLSTMKAIVECAGGKVLSKQPSFRKLMEHKQNSSLSEIILISCENDLHLCREYFARGIDVHNAEFVLTGVLTQTLDYESYKFN", "modifications": "GST tag"}},
  "key": {"FLAG-hPTIP": {"tested_on": "FLAG-hPTIP", "test": "Co-immunoprecipitation of mutant HA-53BP1 with FLAG-hPTIP after IR", "format": "cell-based, human", "settings": "HEK293, IR 0 or 20 Gy, anti-FLAG immunoprecipitates", "outline": "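HEK293 cells in DMEM with 10% FBS and penicillin/streptomycin at 37°C, 5% CO2. Cells co-transfected by calcium phosphate with FLAG-hPTIP and full-length HA-53BP1 carrying Ser/Thr→Ala mutations at ATM S/T-Q motifs. Cells irradiated at 0 or 20 Gy and lysed. Anti-FLAG immunoprecipitates run on SDS–PAGE and western blotted to detect co-precipitated 53BP1.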"}, "HEK293 cells": {"tested_on": "HEK293 cells", "test": "53BP1 retention at sites of DNA damage", "format": "cell-based", "settings": "HEK293, 10 Gy IR, 45 min recovery"}, "[1]": {"tested_on": "53BP1 Ser25 phosphorylation in HEK293 cells", "test": "IR-induced phosphorylation of 53BP1 Ser25 in HEK293 cells", "format": "cell-based", "settings": "10 μM inhibitor pre-incubated 1 h, IR 10 Gy, western blot"}, "[2]": {"molecular_target": "hPTIP BRCT domain pair C2 (Homo sapiens, UniProt Q6ZW49)", "test": "BiaCore binding to hPTIP BRCT pair C2 alone"}, "[3]": {"molecular_target": "hPTIP-BRCT pair C1 + C2 W929A (Homo sapiens, UniProt Q6ZW49, W929A)", "sequence (Q6ZW49 590-1069 W929A)": "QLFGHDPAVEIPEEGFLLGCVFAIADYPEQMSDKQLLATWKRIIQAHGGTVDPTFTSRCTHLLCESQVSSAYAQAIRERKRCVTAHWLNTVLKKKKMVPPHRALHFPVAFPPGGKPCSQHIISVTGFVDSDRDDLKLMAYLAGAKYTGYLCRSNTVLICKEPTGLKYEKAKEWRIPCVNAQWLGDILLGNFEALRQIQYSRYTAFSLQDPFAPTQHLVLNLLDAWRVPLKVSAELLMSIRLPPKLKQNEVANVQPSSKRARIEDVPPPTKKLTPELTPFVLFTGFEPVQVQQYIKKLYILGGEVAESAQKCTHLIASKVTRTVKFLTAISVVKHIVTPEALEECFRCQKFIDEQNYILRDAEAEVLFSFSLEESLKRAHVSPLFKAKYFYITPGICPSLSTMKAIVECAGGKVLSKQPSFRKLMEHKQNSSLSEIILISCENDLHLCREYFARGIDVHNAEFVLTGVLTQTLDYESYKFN", "test": "BiaCore binding to hPTIP BRCT pair C1 + C2 W929A"}, "[4]": {"molecular_target": "hPTIP-BRCT pair C1 + C2 W676A (Homo sapiens, UniProt Q6ZW49, W676A)", "sequence (Q6ZW49 590-1069 W676A)": "as the sequence (Q6ZW49 590-1069 W929A) above, with W87A, A340W counted along it", "test": "BiaCore binding to hPTIP BRCT pair C1 + C2 W676A"}, "[5]": {"molecular_target": "53BP1 peptide Ser25(P), biotin-…p… (human)", "sequence (Q12888 16-35)": "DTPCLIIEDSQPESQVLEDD", "test": "SPR"}, "[6]": {"molecular_target": "53BP1 peptide Non(P), biotin-… (human)", "test": "SPR"}, "[7]": {"molecular_target": "S-Q-V-F (P) peptide, biotin-GAAYDI-pSQ-VFPFAKKK"}, "U2OS cells": {"tested_on": "U2OS cells", "test": "hPTIP nuclear focus formation after IR in U2OS cells", "format": "cell-based", "settings": "15 Gy IR, 45 min recovery", "outline": "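U2OS cells on glass coverslips transiently transfected with wild-type or point-mutant FLAG-hPTIP. Irradiated 0 or 15 Gy, recovered 45 min at 37°C, then fixed, permeabilised and blocked. Anti-FLAG or anti-53BP1 (1 µg/ml) 60 min at room temperature, then Alexa488/594 secondaries (2 µg/ml) 60 min. Fluorescence microscopy; anti-FLAG foci counted in ~200 transfected cells; mean ± SD.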"}, "[8]": {"tested_on": "BRCA1 Ser1524 phosphorylation in HEK293 cells", "test": "IR-induced phosphorylation of BRCA1 at Ser1524", "format": "cell-based", "settings": "HEK293, IR 3 Gy, siRNA depletion or rescue, western blot"}, "full-length HA-53BP1": {"tested_on": "full-length HA-53BP1", "test": "Co-immunoprecipitation of mutant FLAG-hPTIP with HA-53BP1 after IR", "format": "cell-based, human", "settings": "HEK293, IR 0 or 20 Gy, anti-FLAG immunoprecipitates"}, "53BP1 [9]": {"tested_on": "53BP1", "test": "GST-hPTIP BRCT retrieval of 53BP1 from extracts of irradiated HEK 293 cells", "format": "binding, human", "settings": "GST fusion on glutathione-sepharose, HEK 293 extract, 10 Gy IR, western blot"}, "[10]": {"tested_on": "Chk2 Thr68 phosphorylation in HEK293 cells", "test": "IR-induced phosphorylation of Chk2 at Thr68", "format": "cell-based", "settings": "HEK293, IR 3 Gy, siRNA depletion or rescue, western blot"}, "[11]": {"molecular_target": "GST-hPTIP (590–1069) W929A (human, UniProt Q6ZW49 590-1069, W929A)", "test": "SPR"}, "[12]": {"molecular_target": "GST-hPTIP (590–1069) W676A (human, UniProt Q6ZW49 590-1069, W676A)", "sequence (Q6ZW49 590-1069 W676A)": "as the sequence (Q6ZW49 590-1069 W929A) above, with W87A, A340W counted along it", "test": "SPR"}, "53BP1 [13]": {"tested_on": "53BP1", "settings": "previous report; ref [4]; cited from earlier work"}},
  "note": "Square brackets hold non-standard residues; d marks the D form. Ends that are not written are not given here. Peptide text beside a SMILES is read from it. * marks the point of attachment. Biotin = O=C1N[C@H]2[C@H](CS[C@H]2CCCCC(=O)*)N1; pS = N[C@@H](COP(=O)(O)O)C(=O)O",
  "data": [
    {"molecule": "53BP1 Ser25Ala mutant", "values": [
      {"measurement": "IR-induced interaction of 53BP1 with hPTIP", "setting": "FLAG-hPTIP", "value": "abolished"},
      {"measurement": "retention at sites of DNA damage", "setting": "HEK293 cells", "value": "indistinguishable from the wild-type protein"}
    ]},
    {"molecule": "O=c1cc(-c2cccc3c2Sc2ccccc2S3)oc(N2CCOCC2)c1", "note": "[KU55933]", "values": [
      {"measurement": "IR-induced phosphorylation of 53BP1 Ser25", "setting": "[1]", "value": "not in cells pre-incubated with the ATM-specific inhibitor KU55933"}
    ]},
    {"molecule": "O=c1cc(N2CCOCC2)oc2c(-c3cccc4c3sc3ccccc34)cccc12", "note": "[NU7441]", "values": [
      {"measurement": "IR-induced phosphorylation of 53BP1 Ser25", "setting": "[1]", "value": "did not affect IR-induced phosphorylation of 53BP1 Ser25"}
    ]},
    {"molecule": "CC[C@H](C)[C@H](NC(=O)[C@H](CC(=O)O)NC(=O)[C@H](Cc1ccc(O)cc1)NC(=O)[C@H](C)NC(=O)[C@H](C)NC(=O)CNC(=O)CCCC[C@@H]1SC[C@@H]2NC(=O)N[C@@H]21)C(=O)N[C@@H](COP(=O)(O)O)C(=O)N[C@@H](CCC(N)=O)C(=O)N[C@H](C(=O)N[C@@H](Cc1ccccc1)C(=O)N1CCC[C@H]1C(=O)N[C@@H](Cc1ccccc1)C(=O)N[C@@H](C)C(=O)N[C@@H](CCCCN)C(=O)N[C@@H](CCCCN)C(=O)N[C@@H](CCCCN)C(=O)O)C(C)C", "note": "[S-Q-V-F peptide] (Biotin-GAAYDI[pS]QVFPFAKKK-OH)", "values": [
      {"measurement": "Kd", "setting": "[2]", "value": "~0.273", "unit": "µM"}
    ]},
    {"molecule": "CC[C@H](C)[C@H](NC(=O)[C@H](CC(C)C)NC(=O)[C@H](CS)NC(=O)[C@@H]1CCCN1C(=O)[C@@H](NC(=O)[C@H](CC(=O)O)NC(=O)CCCC[C@@H]1SC[C@@H]2NC(=O)N[C@@H]21)[C@@H](C)O)C(=O)N[C@H](C(=O)N[C@@H](CCC(=O)O)C(=O)N[C@@H](CC(=O)O)C(=O)N[C@@H](COP(=O)(O)O)C(=O)N[C@@H](CCC(N)=O)C(=O)N1CCC[C@H]1C(=O)N[C@@H](CCC(=O)O)C(=O)N[C@@H](CO)C(=O)N[C@@H](CCC(N)=O)C(=O)N[C@H](C(=O)N[C@@H](CC(C)C)C(=O)N[C@@H](CCC(=O)O)C(=O)N[C@@H](CC(=O)O)C(=O)N[C@@H](CC(=O)O)C(=O)O)C(C)C)[C@@H](C)CC", "note": "[Ser25(P)] (Biotin-DTPCLIIED[pS]QPESQVLEDD-OH)", "values": [
      {"measurement": "Kd", "setting": "[3]", "value": "> 1000", "unit": "µM"},
      {"measurement": "Kd", "setting": "[4]", "value": "> 1000", "unit": "µM"}
    ]},
    {"molecule": "GST-hPTIP (590–1069) (BRCT pairs C1 + C2) (from UniProt Q6ZW49 590-1069) (domain or fragment)", "values": [
      {"measurement": "Kd", "setting": "[5]", "value": 0.526, "unit": "µM"},
      {"measurement": "Kd", "setting": "[6]", "value": "> 1000", "unit": "µM"}
    ]},
    {"molecule": "GST-hPTIP (862–1069) (BRCT pair C2) (from UniProt Q6ZW49 862-1069) (domain or fragment)", "values": [
      {"measurement": "Kd", "setting": "[7]", "value": 0.273, "unit": "µM"}
    ]},
    {"molecule": "R910Q", "values": [
      {"measurement": "nuclear focus formation after IR", "setting": "U2OS cells", "value": "little effect on the ability of hPTIP to form foci after IR"},
      {"measurement": "phosphorylation of BRCA1 at Ser1524", "setting": "[8]", "value": "could not"},
      {"measurement": "binding of hPTIP to 53BP1 in IR-treated cells", "setting": "full-length HA-53BP1", "value": "abolished"}
    ]},
    {"molecule": "W676A", "values": [
      {"measurement": "nuclear focus formation after IR", "setting": "U2OS cells", "value": "prevented focus formation"},
      {"measurement": "number of nuclear foci per cell, after IR", "setting": "U2OS cells; ∼200 transfected cells, almost all cells", "value": "< 10", "unit": "foci"},
      {"measurement": "binding of hPTIP to 53BP1 in IR-treated cells", "setting": "full-length HA-53BP1", "value": "abolished"},
      {"measurement": "retrieval of 53BP1 from cell extracts", "setting": "53BP1 [9]", "value": "prevented"}
    ]},
    {"molecule": "W929A", "values": [
      {"measurement": "nuclear focus formation after IR", "setting": "U2OS cells", "value": "prevented focus formation"},
      {"measurement": "binding of hPTIP to 53BP1 in IR-treated cells", "setting": "full-length HA-53BP1", "value": "abolished"}
    ]},
    {"molecule": "mutation of Ser29: 53BP1 with Ser29 singly mutated", "values": [
      {"measurement": "IR-induced interaction of 53BP1 with hPTIP", "setting": "FLAG-hPTIP", "value": "no effect"}
    ]},
    {"molecule": "wild-type 53BP1: HA-53BP1 carrying a silent mutation, refractory to silencing by siRNA", "values": [
      {"measurement": "phosphorylation of Chk2 at Thr68", "setting": "[10]", "value": "could rescue"}
    ]},
    {"molecule": "Biotin-DTPCLIIED[pS]QPESQVLEDD", "note": "[53BP1 peptide Ser25(P), biotin-DTPCLIIEDpSQPESQVLEDD]", "values": [
      {"measurement": "Kd", "setting": "[11]", "value": "> 1000", "unit": "µM"},
      {"measurement": "Kd", "setting": "[12]", "value": "> 1000", "unit": "µM"}
    ]},
    {"molecule": "B1", "values": [
      {"measurement": "retrieval of phosphorylated 53BP1 from extracts of irradiated cells", "setting": "53BP1 [13]", "value": "could retrieve phosphorylated 53BP1 from extracts of irradiated cells"}
    ]}
  ]
}
